Source: ChEMBL document CHEMBL1145607, “Design, synthesis and evaluation of 2-phenyl-1H-benzo[d]imidazole-4,7-diones as vascular smooth muscle cell proliferation inhibitors” (Bioorg Med Chem Lett, 2008)
Calls of active or inactive are those of the source. The rule behind the calls is not given here.

Experiments:
[1] = Antiproliferative activity against PDGF-induced rat aortic VSMC by colorimetric assay; assay type: functional, tissue-based; details: Aorta
Summary of the method: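 Rat aortic SMCs stimulated with PDGF; inhibition of proliferation read by a colorimetric assay; IC50 values determined by comparison to mycophenolic acid as standard agent.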

[2] = Down-regulation of cyclin A protein expression in rat aortic VSMC at 1 ug/ml after 48 hrs by Western blot; assay type: functional, tissue-based; details: Aorta
Summary of the method: (§1)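 Total cell lysates from cultured SMCs treated with 1 µg/mL for 48 h; PCNA, cyclin A, cyclin D1, pRb (also cdk 2) probed by Western blot.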

[3] = molecular target: RAC-alpha serine/threonine-protein kinase (Rattus norvegicus) (UniProt P47196); assay: Inhibition of Akt phosphorylation in rat aortic VSMC at 1 ug/ml after 1 hr; assay type: tissue-based; details: Aorta
Summary of the method: (§2)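 Cultured SMCs exposed to test agent for 1 h; phosphorylated ERK and phosphorylated Akt examined by Western blot.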

[4] = tested on: VSMC; assay: Antiproliferative activity against PDGF-induced rat aortic VSMC assessed as cell density at 1 ug/ml after 48 hrs by phase-contrast microscope; assay type: functional, cell-based
Summary of the method: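 Cultured rat aortic SMCs exposed to 1 µg/mL test agent or DMSO vehicle alone for 48 h; cell density judged by observation and photography under a phase-contrast microscope.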

[5] = Cell cycle arrest in rat aortic VSMC assessed as DNA accumulation at S phase at 1 ug/ml after 48 hrs relative to control; assay type: functional, cell-based
Summary of the method: (§3)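 Cultured SMCs treated with 1 µg/mL for 48 h alongside a vehicle-treated control; DNA content per cell-cycle phase analysed by flow cytometry.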

[6] = Cell cycle arrest in rat aortic VSMC assessed as DNA accumulation at G0/G1 phase at 1 ug/ml after 48 hrs relative to control; assay type: functional, cell-based; summary of the method: as §3
[7] = Cell cycle arrest in rat aortic VSMC assessed as DNA accumulation at G2/M phase at 1 ug/ml after 48 hrs relative to control; assay type: functional, cell-based; summary of the method: as §3
[8] = species on record: Rattus norvegicus; assay: Inhibition of ERK phosphorylation in rat aortic VSMC at 1 ug/ml after 1 hr; assay type: tissue-based; details: Aorta; summary of the method: as §2
[9] = tested on: VSMC; assay: Effect on pRb protein expression in rat aortic VSMC at 1 ug/ml after 48 hrs by Western blot; assay type: functional, tissue-based; details: Aorta; summary of the method: as §1
[10] = tested on: VSMC; assay: Effect on cyclin D1 protein expression in rat aortic VSMC at 1 ug/ml after 48 hrs by Western blot; assay type: functional, tissue-based; details: Aorta; summary of the method: as §1
[11] = Down-regulation of PCNA protein expression in rat aortic VSMC at 1 ug/ml after 48 hrs by Western blot; assay type: functional, tissue-based; details: Aorta; summary of the method: as §1

Chain of RAC-alpha serine/threonine-protein kinase (Rattus norvegicus) (P47196 whole entry): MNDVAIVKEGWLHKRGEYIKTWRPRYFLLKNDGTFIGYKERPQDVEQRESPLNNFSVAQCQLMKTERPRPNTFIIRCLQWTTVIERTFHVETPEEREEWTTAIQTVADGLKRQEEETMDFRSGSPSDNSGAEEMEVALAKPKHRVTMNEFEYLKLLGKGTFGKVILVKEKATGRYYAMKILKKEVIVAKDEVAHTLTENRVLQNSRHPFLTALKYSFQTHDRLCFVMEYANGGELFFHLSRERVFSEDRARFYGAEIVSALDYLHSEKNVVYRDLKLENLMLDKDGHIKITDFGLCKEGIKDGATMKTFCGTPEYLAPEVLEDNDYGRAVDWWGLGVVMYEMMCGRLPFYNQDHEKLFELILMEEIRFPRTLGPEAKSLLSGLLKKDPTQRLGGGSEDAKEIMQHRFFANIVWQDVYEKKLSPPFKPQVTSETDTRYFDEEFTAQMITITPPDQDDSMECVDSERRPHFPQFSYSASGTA

## COc1c(C)c2c(c(O)c1C/C=C(\C)CCC(=O)O)C(=O)OC2 [MYCOPHENOLIC ACID]
[1]
  IC50: 1 µM

## O=C1C(Cl)=C(Nc2ccc(OC(F)(F)F)cc2)C(=O)c2[nH]c(-c3ccccc3)nc21
[1]
  IC50: 1.5 µM

## O=C1C(Cl)=C(Nc2ccc(Cl)cc2)C(=O)c2[nH]c(-c3ccncc3)nc21
[1]
  IC50: 25 µM

## O=C1C(Cl)=C(Sc2ccc(Br)cc2)C(=O)c2[nH]c(-c3ccccc3)nc21
[1]
  IC50: 1.5 µM

## O=C1C(Cl)=C(Nc2ccc(Cl)cc2)C(=O)c2[nH]c(-c3ccccn3)nc21
[1]
  IC50: 12.1 µM

## COc1ccc(SC2=C(Cl)C(=O)c3nc(-c4ccccc4)[nH]c3C2=O)cc1
[2]
  Activity: Active
[3]
  Activity: Active
[1]
  IC50: 1 µM
[4]
  Activity: Active
[5]
  Activity: 22.4%
[6]
  Activity: 59.6%
[7]
  Activity: 8%
[8]
  Activity: Active
[9]
  Activity: Active
[10]
  Activity: Active
[11]
  Activity: Active

## CCc1ccc(SC2=C(Cl)C(=O)c3nc(-c4ccccn4)[nH]c3C2=O)cc1
[1]
  IC50: 7 µM

## Cc1ccc(NC2=C(Cl)C(=O)c3nc(-c4ccccc4)[nH]c3C2=O)cc1
[1]
  IC50: 3 µM

## COc1ccc(NC2=C(Cl)C(=O)c3nc(-c4ccccn4)[nH]c3C2=O)cc1
[1]
  IC50: 20 µM

## O=C1C(Cl)=C(Sc2ccc(Cl)cc2)C(=O)c2[nH]c(-c3ccccn3)nc21
[1]
  IC50: 4 µM

## CCc1ccc(NC2=C(Cl)C(=O)c3nc(-c4ccccc4)[nH]c3C2=O)cc1
[1]
  IC50: 10.7 µM

## O=C1C(Cl)=C(Sc2ccc(O)cc2)C(=O)c2[nH]c(-c3ccccc3)nc21
[1]
  IC50: 2 µM

## O=C1C(Cl)=C(Nc2ccc(Br)cc2)C(=O)c2[nH]c(-c3ccncc3)nc21
[1]
  IC50: 100 µM

## COc1ccc(NC2=C(Cl)C(=O)c3nc(-c4ccncc4)[nH]c3C2=O)cc1
[1]
  IC50: 50 µM

## COc1ccc(NC2=C(Cl)C(=O)c3nc(-c4ccccc4)[nH]c3C2=O)cc1
[1]
  IC50: 2 µM

## COc1ccc(NC2=C(Cl)C(=O)c3nc(-c4cccnc4)[nH]c3C2=O)cc1
[1]
  IC50: 42 µM

## COc1ccc(SC2=C(Cl)C(=O)c3nc(-c4ccccn4)[nH]c3C2=O)cc1
[1]
  IC50: 4.2 µM

## Cc1ccc(SC2=C(Cl)C(=O)c3nc(-c4ccccn4)[nH]c3C2=O)cc1
[1]
  IC50: 2.5 µM

## O=C1C(Cl)=C(Nc2ccc(F)cc2)C(=O)c2[nH]c(-c3ccncc3)nc21
[1]
  IC50: 50 µM

## O=C1C(Cl)=C(Sc2ccc(Br)cc2)C(=O)c2[nH]c(-c3ccccn3)nc21
[1]
  IC50: 12 µM

## O=C1C(Cl)=C(Sc2ccccc2)C(=O)c2[nH]c(-c3ccccc3)nc21
[1]
  IC50: 1.5 µM

## O=C1C(Cl)=C(Nc2ccc(Cl)cc2)C(=O)c2[nH]c(-c3cccnc3)nc21
[1]
  IC50: 20 µM

## O=C1C(Cl)=C(Nc2ccc(Br)cc2)C(=O)c2[nH]c(-c3cccnc3)nc21
[1]
  IC50: 50 µM

## O=C1C(Cl)=C(Nc2ccc(Br)cc2)C(=O)c2[nH]c(-c3ccccn3)nc21
[1]
  IC50: 6.5 µM

## CCOc1ccc(NC2=C(Cl)C(=O)c3nc(-c4ccccc4)[nH]c3C2=O)cc1
[1]
  IC50: 50 µM

## Cc1ccc(NC2=C(Cl)C(=O)c3nc(-c4ccccc4)[nH]c3C2=O)cc1C
[1]
  IC50: 3 µM

## O=C1C(Cl)=C(Nc2ccc(Cl)cc2)C(=O)c2[nH]c(-c3ccccc3)nc21
[1]
  IC50: 5.3 µM

## O=C1C(Cl)=C(Nc2ccc(C(F)(F)F)cc2)C(=O)c2[nH]c(-c3ccccc3)nc21
[1]
  IC50: 9.4 µM

## Cc1cccc(SC2=C(Cl)C(=O)c3nc(-c4ccccc4)[nH]c3C2=O)c1
[1]
  IC50: 2 µM

## Cc1ccc(SC2=C(Cl)C(=O)c3nc(-c4ccccc4)[nH]c3C2=O)cc1
[1]
  IC50: 1 µM

## Cc1ccc(NC2=C(Cl)C(=O)c3nc(-c4ccccn4)[nH]c3C2=O)cc1
[1]
  IC50: 50 µM

## O=C1C(Cl)=C(Nc2ccc(F)cc2)C(=O)c2[nH]c(-c3ccccn3)nc21
[1]
  IC50: 9.4 µM

## O=C1C(Cl)=C(Nc2ccc(OC(F)(F)F)cc2)C(=O)c2[nH]c(-c3ccccn3)nc21
[1]
  IC50: 20 µM

## O=C1C(Cl)=C(Nc2ccc(C(F)(F)F)cc2)C(=O)c2[nH]c(-c3ccccn3)nc21
[1]
  IC50: 1 µM

## O=C1C(Cl)=C(Nc2ccccc2)C(=O)c2[nH]c(-c3ccccc3)nc21
[1]
  IC50: 4 µM

## O=C1C(Cl)=C(Nc2ccc(F)cc2)C(=O)c2[nH]c(-c3cccnc3)nc21
[1]
  IC50: 21 µM
